Assay results published in ChEMBL document CHEMBL1138555, “N-acylated and N,N'-diacylated imidazolidine-2-thione derivatives and N,N'-diacylated tetrahydropyrimidine-2(1H)-thione analogues: synthesis and antiproliferative activity” (Eur J Med Chem, 2009).

Tests used:
[1] = tested on: A549; experiment: Growth inhibition of human A549 cells after 48 hrs by sulforhodamine B assay; format: functional; conditions: A549, 48 h
How it was run: (§1)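 NCI screen panel. Five 10-fold concentrations from 10^-4 to 10^-8 M. Exposure for the last 48 h of a 72 h incubation. Growth estimated by sulforhodamine B protein assay. GI50 is the concentration giving 50% growth inhibition. Where that level was not reached or was exceeded, the value is given as above or below the highest or lowest concentration tested.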

[2] = tested on: RXF 393; experiment: Growth inhibition of human RXF393 cells after 48 hrs by sulforhodamine B assay; format: functional; conditions: RXF 393, 48 h; how it was run: as §1
[3] = tested on: HT-29; experiment: Growth inhibition of human HT-29 cells after 48 hrs by sulforhodamine B assay; format: functional; conditions: HT-29, 48 h; how it was run: as §1
[4] = tested on: 786-0; experiment: Growth inhibition of human 786-0 cells after 48 hrs by sulforhodamine B assay; format: functional; conditions: 786-0, 48 h; how it was run: as §1
[5] = tested on: SN12C; experiment: Growth inhibition of human SN12C cells after 48 hrs by sulforhodamine B assay; format: functional
How it was run: (§2)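 NCI in vitro panel screen. Compounds tested at five 10-fold dilutions, 10^-4 to 10^-8 M. Cells in 96-well plates were exposed for the last 48 h of a 72 h incubation. Viability/growth was read by sulforhodamine B protein assay. GI50 is the concentration giving 50% growth inhibition. Values beyond the tested range are reported as greater or less than the maximum or minimum concentration.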

[6] = tested on: SK-OV-3; experiment: Growth inhibition of human SKOV3 cells after 48 hrs by sulforhodamine B assay; format: functional; conditions: SK-OV-3, 48 h; how it was run: as §1
[7] = tested on: HOP-92; experiment: Growth inhibition of human HOP92 cells after 48 hrs by sulforhodamine B assay; format: functional; conditions: HOP-92, 48 h; how it was run: as §1
[8] = tested on: HL-60(TB); experiment: Growth inhibition of human HL-60(TB) cells after 48 hrs by sulforhodamine B assay; format: functional; conditions: HL-60, 48 h
How it was run: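 NCI 60-cell-line screen protocol: cells exposed to compound at five 10-fold dilutions from 10^-4 to 10^-8 M for the last 48 h of a 72 h incubation. Sulforhodamine B protein assay estimated viability/growth. GI50 (50% growth inhibition) derived; where not reached or exceeded, reported as greater or less than the highest or lowest concentration tested.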

[9] = tested on: NCI-H322M; experiment: Growth inhibition of human NCI-H322M cells after 48 hrs by sulforhodamine B assay; format: functional; how it was run: as §1
[10] = Growth inhibition of human […] cells after 48 hrs by sulforhodamine B assay; format: functional; how it was run: as §1
[11] = tested on: NCI-H460; experiment: Growth inhibition of human NCI-H460 cells after 48 hrs by sulforhodamine B assay; format: functional; conditions: NCI-H460, 48 h; how it was run: as §1
[12] = tested on: DU-145; experiment: Growth inhibition of human DU145 cells after 48 hrs by sulforhodamine B assay; format: functional; conditions: DU-145, 48 h; how it was run: as §1
[13] = tested on: MDA-MB-231; experiment: Growth inhibition of human MDA-MB-231 cells after 48 hrs by sulforhodamine B assay; format: functional; conditions: MDA-MB-231, 48 h; how it was run: as §1
[14] = tested on: U-251; experiment: Growth inhibition of human U251 cells after 48 hrs by sulforhodamine B assay; format: functional; conditions: U-251, 48 h; how it was run: as §2
[15] = tested on: M14; experiment: Growth inhibition of human M14 cells after 48 hrs by sulforhodamine B assay; format: functional; conditions: M14, 48 h; how it was run: as §1
[16] = tested on: UACC-257; experiment: Growth inhibition of human UACC257 cells after 48 hrs by sulforhodamine B assay; format: functional; conditions: UACC-257, 48 h; how it was run: as §2
[17] = tested on: SK-MEL-28; experiment: Growth inhibition of human SK-MEL-28 cells after 48 hrs by sulforhodamine B assay; format: functional; conditions: SK-MEL-28, 48 h; how it was run: as §1
[18] = tested on: SF-268; experiment: Growth inhibition of human SF268 cells after 48 hrs by sulforhodamine B assay; format: functional; conditions: SF-268, 48 h; how it was run: as §1
[19] = tested on: IGROV-1; experiment: Growth inhibition of human IGROV1 cells after 48 hrs by sulforhodamine B assay; format: functional; conditions: IGROV-1, 48 h; how it was run: as §1
[20] = tested on: T47D; experiment: Growth inhibition of human T47D cells after 48 hrs by sulforhodamine B assay; format: functional; how it was run: as §2
[21] = tested on: SK-MEL-5; experiment: Growth inhibition of human SK-MEL-5 cells after 48 hrs by sulforhodamine B assay; format: functional; conditions: SK-MEL-5, 48 h; how it was run: as §1
[22] = tested on: HCT-15; experiment: Growth inhibition of human HCT15 cells after 48 hrs by sulforhodamine B assay; format: functional; conditions: HCT-15, 48 h; how it was run: as §1
[23] = tested on: NCI-H522; experiment: Growth inhibition of human NCI-H522 cells after 48 hrs by sulforhodamine B assay; format: functional; conditions: NCI-H522, 48 h; how it was run: as §1
[24] = tested on: EKVX; experiment: Growth inhibition of human EKVX cells after 48 hrs by sulforhodamine B assay; format: functional; how it was run: as §1
[25] = tested on: TK-10; experiment: Growth inhibition of human TK10 cells after 48 hrs by sulforhodamine B assay; format: functional; conditions: TK-10, 48 h; how it was run: as §2
[26] = tested on: MOLT-4; experiment: Growth inhibition of human MOLT4 cells after 48 hrs by sulforhodamine B assay; format: functional; conditions: MOLT-4, 48 h; how it was run: as §1
[27] = tested on: OVCAR-8; experiment: Growth inhibition of human OVCAR8 cells after 48 hrs by sulforhodamine B assay; format: functional; conditions: OVCAR-8, 48 h; how it was run: as §1
[28] = tested on: UACC-62; experiment: Growth inhibition of human UACC62 cells after 48 hrs by sulforhodamine B assay; format: functional; conditions: UACC-62, 48 h; how it was run: as §2
[29] = tested on: Malme-3M; experiment: Growth inhibition of human MALME-3M cells after 48 hrs by sulforhodamine B assay; format: functional; how it was run: as §1
[30] = tested on: UO-31; experiment: Growth inhibition of human UO31 cells after 48 hrs by sulforhodamine B assay; format: functional; conditions: UO-31, 48 h; how it was run: as §2
[31] = tested on: SR; experiment: Growth inhibition of human SR cells after 48 hrs by sulforhodamine B assay; format: functional; how it was run: as §2
[32] = tested on: ACHN; experiment: Growth inhibition of human ACHN cells after 48 hrs by sulforhodamine B assay; format: functional; how it was run: as §1
[33] = tested on: HCT-116; experiment: Growth inhibition of human HCT116 cells after 48 hrs by sulforhodamine B assay; format: functional; conditions: HCT-116, 48 h; how it was run: as §1
[34] = tested on: MDA-MB-435; experiment: Growth inhibition of human MDA-MB-435 cells after 48 hrs by sulforhodamine B assay; format: functional; conditions: MDA-MB-435, 48 h; how it was run: as §1
[35] = tested on: MT4; experiment: Antiproliferative activity against human MT4 cells assessed as reduction of growth by MTT assay; format: functional, cell-based
How it was run: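 MT-4 lymphoblastoid T cells (ATCC) in RPMI 1640 with 10% FCS, penicillin/streptomycin, checked for mycoplasma. 1 × 10⁴ mock-infected cells per well with serial dilutions from a 100 mM DMSO stock. Incubated 4 days at 37 °C, viable cells counted by MTT. IC50 versus untreated controls by linear regression. Mean of three separate experiments.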

[36] = tested on: CAKI-1; experiment: Growth inhibition of human Caki1 cells after 48 hrs by sulforhodamine B assay; format: functional; conditions: CAKI-1, 48 h; how it was run: as §1
[37] = tested on: NCI-H23; experiment: Growth inhibition of human NCI-H23 cells after 48 hrs by sulforhodamine B assay; format: functional; conditions: NCI-H23, 48 h; how it was run: as §1
[38] = tested on: K562; experiment: Growth inhibition of human K562 cells after 48 hrs by sulforhodamine B assay; format: functional; conditions: K562, 48 h; how it was run: as §1
[39] = tested on: SF-295; experiment: Growth inhibition of human SF295 cells after 48 hrs by sulforhodamine B assay; format: functional; conditions: SF-295, 48 h; how it was run: as §1
[40] = tested on: BT-549; experiment: Growth inhibition of human BT549 cells after 48 hrs by sulforhodamine B assay; format: functional; conditions: BT-549, 48 h; how it was run: as §1
[41] = tested on: SW-620; experiment: Growth inhibition of human SW620 cells after 48 hrs by sulforhodamine B assay; format: functional; conditions: SW-620, 48 h; how it was run: as §2
[42] = tested on: SK-MEL-2; experiment: Growth inhibition of human SK-MEL-2 cells after 48 hrs by sulforhodamine B assay; format: functional; conditions: SK-MEL-2, 48 h; how it was run: as §1
[43] = tested on: MCF7; experiment: Growth inhibition of human MCF7 cells after 48 hrs by sulforhodamine B assay; format: functional; conditions: MCF7, 48 h; how it was run: as §1
[44] = tested on: KM12; experiment: Growth inhibition of human KM12 cells after 48 hrs by sulforhodamine B assay; format: functional; conditions: KM12, 48 h; how it was run: as §1
[45] = tested on: PC-3; experiment: Growth inhibition of human PC3 cells after 48 hrs by sulforhodamine B assay; format: functional; conditions: PC-3, 48 h; how it was run: as §1
[46] = tested on: OVCAR-3; experiment: Growth inhibition of human OVCAR-3 cells after 48 hrs by sulforhodamine B assay; format: functional; conditions: OVCAR-3, 48 h; how it was run: as §1
[47] = tested on: OVCAR-4; experiment: Growth inhibition of human OVCAR4 cells after 48 hrs by sulforhodamine B assay; format: functional; conditions: OVCAR-4, 48 h; how it was run: as §1

Q: Which results are given for `N#CC(C#N)=CN1CCN(C(=O)c2ccccc2)C1=S`?
A: GI50 [1]: 37.1 µM; GI50 [2]: 22.7 µM; GI50 [3]: 42 µM; GI50 [4]: 38.9 µM; GI50 [5]: 24.6 µM; GI50 [6]: 66.7 µM; GI50 [7]: 56.8 µM; GI50 [8]: 33.5 µM; GI50 [9]: 33.4 µM; GI50 [10]: 35.3 µM; GI50 [11]: 20 µM; GI50 [12]: 24.4 µM; GI50 [13]: 36.1 µM; GI50 [14]: 38.2 µM; GI50 [15]: 37.3 µM; GI50 [16]: 25.3 µM; GI50 [17]: 45.5 µM; GI50 [18]: 21.3 µM; GI50 [19]: 28.2 µM; GI50 [20]: 89.2 µM; GI50 [21]: 23.3 µM; GI50 [22]: 36.4 µM; GI50 [23]: 15.9 µM; GI50 [24]: 3.5 µM; GI50 [25]: 23.3 µM; GI50 [26]: 39.2 µM; GI50 [27]: 77 µM; GI50 [28]: 50.4 µM; GI50 [29]: 10.2 µM; GI50 [30]: 20.4 µM; GI50 [31]: 18.8 µM; GI50 [32]: 18.8 µM; GI50 [33]: 34 µM; GI50 [34]: 38.8 µM; IC50 [35]: 11 µM; GI50 [36]: 28.7 µM; GI50 [37]: 26.1 µM; GI50 [38]: 79.5 µM; GI50 [39]: 46.2 µM; GI50 [40]: 22.8 µM; GI50 [41]: 33.7 µM; GI50 [42]: 18.4 µM; GI50 [43]: 16.7 µM; GI50 [44]: 32.3 µM; GI50 [45]: 60 µM; GI50 [46]: 36.4 µM; GI50 [47]: 59.3 µM
